Reference: ChEMBL document CHEMBL3627607, “A Novel Pyrazolopyridine with in Vivo Activity in Plasmodium berghei- and Plasmodium falciparum-Infected Mouse Models from Structure-Activity Relationship Studies around the Core of Recently Identified Antimalarial Imidazopyridazines” (J Med Chem, 2015)
Active and inactive are the calls of the source. No cut-off for these calls is given here.

How the values were obtained:
Liver microsome [1] = experiment: Metabolic stability of the compound in rat liver microsomes assessed as compound remaining at 0.1 uM after 30 mins by LC-MS/MS analysis; assay type: ADME; details: 0.5 h
Liver microsome [2] = experiment: Metabolic stability of the compound in human liver microsomes assessed as compound remaining at 0.1 uM after 30 mins by LC-MS/MS analysis; assay type: ADME; details: 0.5 h
[3] = Metabolic stability of the compound in mouse liver microsomes assessed as compound remaining at 0.1 uM after 30 mins by LC-MS/MS analysis; assay type: ADME; details: 0.5 h
Plasmodium berghei [4] = experiment: Antiplasmodial activity against Plasmodium berghei ANKA expressing GFP infected in mouse assessed as reduction of parasitemia level at 30 mg/kg, po qd for 4 days; assay type: functional; design: scale not given: the % may be the effect or the level left
Plasmodium falciparum [5] = experiment: Antiplasmodial activity against Plasmodium falciparum 3D7 infected in po dosed non-myelodepleted NOD-SCID IL2Rgammanull mouse engrafted with human erythrocytes assessed as reduction of parasitemia level administered qd for 4 days; assay type: functional; details: 3D7, po, 96 h
Procedure, shortened: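 P. falciparum-infected engrafted NSG mice were dosed orally once daily for four consecutive days. Blood parasitemia was monitored, and a 90% effective dose was derived along with the blood exposure at that dose.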

Plasmodium berghei [6] = experiment: Antiplasmodial activity against Plasmodium berghei ANKA expressing GFP infected in mouse assessed as means survival days at 30 mg/kg, po qd for 4 days; assay type: functional
Plasmodium falciparum [7] = experiment: Antiplasmodial activity against drug sensitive Plasmodium falciparum NF54 infected in human erythrocytes after 48 hrs by [3H]-hypoxanthine incorporation assay; assay type: functional, organism-based
Plasmodium falciparum [8] = experiment: Antiplasmodial activity against multidrug resistant Plasmodium falciparum K1 infected in human erythrocytes after 48 hrs by [3H]-hypoxanthine incorporation assay; assay type: functional, organism-based
Plasmodium berghei [9] = experiment: Antiplasmodial activity against Plasmodium berghei ANKA expressing GFP infected in mouse assessed as reduction of parasitemia level at 50 mg/kg, po qd for 4 days measured on day 4 post last dose by flow cytometric analysis relative to control; assay type: functional; design: scale not given: the % may be the effect or the level left
Procedure, shortened: (§1)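 Mice (n = 3) infected with GFP-transfected P. berghei ANKA. Test agents were suspended in HPMC vehicle (0.5% w/v hydroxypropylmethylcellulose, 0.5% v/v benzyl alcohol, 0.4% v/v Tween 80, 0.9% w/v NaCl in water). Dosed orally at 4, 24, 48 and 72 h post-infection. Parasitemia read by flow cytometry on day 4 (96 h), detection limit 0.1%. Activity = control-minus-treated mean % parasitemia, relative to control.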

[10] = Selectivity index, ratio of IC50 for CHO cells to IC50 for Plasmodium falciparum NF54; assay type: toxicity, cell-based; details: hamster, read-out: Ratio IC50
Plasmodium berghei [11] = experiment: Antiplasmodial activity against Plasmodium berghei ANKA expressing GFP infected in mouse assessed as means survival days at 50 mg/kg, po qd for 4 days; assay type: functional
Procedure, shortened: (§2)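 Mice (n = 3) infected with GFP-transfected P. berghei ANKA. Compounds dissolved or suspended in HPMC vehicle (0.5% w/v hydroxypropylmethylcellulose, 0.5% v/v benzyl alcohol, 0.4% v/v Tween 80, 0.9% w/v NaCl in water). Dosed orally 4, 24, 48 and 72 h after infection. Parasitemia read by flow cytometry (detection limit 0.1%). Survival recorded as mean survival time in days.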

[12] = Selectivity index, ratio of IC50 for African green monkey VERO cells to IC50 for Plasmodium falciparum NF54; assay type: toxicity, cell-based; details: read-out: Ratio IC50
[13] = Selectivity index, ratio of IC50 for African green monkey VERO cells to IC50 for multidrug resistant Plasmodium falciparum K1; assay type: toxicity, cell-based; details: read-out: Ratio IC50
[14] = Plasma clearance in rat at 5 mg/kg, iv; assay type: ADME, organism-based
[15] = Selectivity index, ratio of IC50 for CHO cells to IC50 for multidrug resistant Plasmodium falciparum K1; assay type: toxicity, cell-based; details: hamster, read-out: Ratio IC50
[16] = Oral bioavailability in rat at 20 mg/kg; assay type: ADME, organism-based; details: in vivo
[17] = Volume of distribution in rat at 5 mg/kg, iv; assay type: ADME, organism-based; details: in vivo
[18] = Half life in rat at 20 mg/kg, po; assay type: ADME, organism-based; details: in vivo
[19] = Half life in rat at 5 mg/kg, iv; assay type: ADME, organism-based; details: in vivo
[20] = Drug level in mouse blood at 50 mg/kg, po after 4 hrs; assay type: ADME, organism-based; details: read-out: Drug uptake
Procedure, shortened: (§3)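 Snapshot whole-blood levels of parent and its sulfone metabolite at 1, 4 and 24 h after the first 50 mg/kg oral dose. Samples came from the P. berghei-infected efficacy mice, dosed in HPMC suspension vehicle.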

[21] = Drug level in mouse blood at 50 mg/kg, po after 1 hr; assay type: ADME, organism-based; details: read-out: Drug uptake; procedure, shortened: as §3
[22] = Solubility of the compound in 0.01M HCl at pH 2 by Nephelometric analysis; assay type: physicochemical; details: buffer
Blood = experiment: Drug level in mouse blood at 50 mg/kg, po after 24 hrs; assay type: ADME, organism-based; details: in vivo, 24 h, BLD = below limit of detection; procedure, shortened: as §3
Plasmodium berghei [23] = experiment: Antiplasmodial activity against Plasmodium berghei ANKA expressing GFP infected in mouse assessed as reduction of parasitemia level at 10 mg/kg, po qd for 4 days measured on day 4 post last dose by flow cytometric analysis relative to control; assay type: functional; design: scale not given: the % may be the effect or the level left; procedure, shortened: as §1
Plasmodium berghei [24] = experiment: Antiplasmodial activity against Plasmodium berghei ANKA expressing GFP infected in mouse assessed as means survival days at 10 mg/kg, po qd for 4 days; assay type: functional; procedure, shortened: as §2
Plasmodium berghei [25] = experiment: Antiplasmodial activity against Plasmodium berghei ANKA expressing GFP infected in mouse assessed as reduction of parasitemia level at 3 mg/kg, po qd for 4 days measured on day 4 post last dose by flow cytometric analysis relative to control; assay type: functional; design: scale not given: the % may be the effect or the level left; procedure, shortened: as §1
Plasmodium berghei [26] = experiment: Antiplasmodial activity against Plasmodium berghei ANKA expressing GFP infected in mouse assessed as means survival days at 3 mg/kg, po qd for 4 days; assay type: functional; procedure, shortened: as §2
Plasmodium berghei [27] = experiment: Antiplasmodial activity against Plasmodium berghei ANKA expressing GFP infected in mouse assessed as mouse cured from disease at 50 mg/kg, po qd for 4 days; assay type: functional, organism-based
[28] = target: Voltage-gated inwardly rectifying potassium channel KCNH2 (Homo sapiens, UniProt Q12809); experiment: Inhibition of human ERG potassium channel by ionworks patch-clamp electrophysiology assay
Plasmodium berghei [29] = experiment: Antiplasmodial activity against sporozoite stage of Plasmodium berghei expressing luciferase infected in human HepG2-A16-CD81EGFP cells preincubated with cells for 18 hrs followed by protozoal infection measured after 48 hrs by bioluminescence assay; assay type: functional, organism-based
Procedure, shortened: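 HepG2 cells were pretreated 18 h with compound, then infected with freshly dissected luciferase-expressing P. berghei sporozoites. After a further 48 h with compound, viability of exoerythrocytic forms and of HepG2 host cells was read by bioluminescence.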

Chain of Voltage-gated inwardly rectifying potassium channel KCNH2 (Q12809 whole entry): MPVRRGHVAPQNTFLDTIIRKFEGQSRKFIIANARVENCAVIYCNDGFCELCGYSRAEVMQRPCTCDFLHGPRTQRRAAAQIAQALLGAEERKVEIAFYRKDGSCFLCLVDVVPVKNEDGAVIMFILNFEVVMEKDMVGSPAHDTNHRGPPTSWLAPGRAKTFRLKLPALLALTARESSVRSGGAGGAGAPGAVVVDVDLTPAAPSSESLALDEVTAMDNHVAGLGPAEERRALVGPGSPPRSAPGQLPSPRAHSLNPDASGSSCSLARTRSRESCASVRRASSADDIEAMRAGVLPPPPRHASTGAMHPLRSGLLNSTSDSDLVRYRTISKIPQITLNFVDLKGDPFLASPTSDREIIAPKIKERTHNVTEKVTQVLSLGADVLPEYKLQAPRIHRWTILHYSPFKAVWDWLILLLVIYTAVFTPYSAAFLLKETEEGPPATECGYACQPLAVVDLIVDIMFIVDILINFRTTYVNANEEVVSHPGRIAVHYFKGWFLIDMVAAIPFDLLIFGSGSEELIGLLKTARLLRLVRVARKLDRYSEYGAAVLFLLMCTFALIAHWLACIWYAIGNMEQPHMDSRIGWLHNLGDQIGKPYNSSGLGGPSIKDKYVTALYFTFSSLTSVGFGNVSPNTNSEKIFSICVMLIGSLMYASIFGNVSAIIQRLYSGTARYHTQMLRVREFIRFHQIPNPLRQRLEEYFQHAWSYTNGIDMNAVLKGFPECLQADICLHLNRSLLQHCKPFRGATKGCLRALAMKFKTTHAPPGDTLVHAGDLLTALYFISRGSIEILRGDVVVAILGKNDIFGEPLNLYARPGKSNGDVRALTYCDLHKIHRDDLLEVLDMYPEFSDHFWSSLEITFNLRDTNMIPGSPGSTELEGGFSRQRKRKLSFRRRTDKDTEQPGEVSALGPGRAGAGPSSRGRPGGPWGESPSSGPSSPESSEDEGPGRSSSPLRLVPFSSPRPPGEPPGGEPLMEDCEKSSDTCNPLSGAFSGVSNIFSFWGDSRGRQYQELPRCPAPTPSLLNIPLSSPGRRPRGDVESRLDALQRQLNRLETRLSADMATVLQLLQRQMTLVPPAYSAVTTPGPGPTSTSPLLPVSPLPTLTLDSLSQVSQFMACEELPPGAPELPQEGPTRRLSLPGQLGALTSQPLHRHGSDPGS

## CS(=O)(=O)c1ccc(-c2cnc3ccc(-c4cccc(S(=O)(=O)C5CC5)c4)nn23)cc1
Liver microsome [1]
  Stability: Stable
Liver microsome [2]
  Stability: Stable
[3]
  Stability: Stable

## O[C@@H](c1cc(C(F)(F)F)nc2c(C(F)(F)F)cccc12)[C@H]1CCCCN1 (relative stereo) [(S,R)-MEFLOQUINE]
Plasmodium berghei [4]
  Activity: 99.9%
Plasmodium falciparum [5]
  ED90: 7.7 mg/kg
Plasmodium berghei [6]
  MSD: 29 days

## CS(=O)(=O)c1ccc(-c2nnc3ccc(-c4cccc(S(C)(=O)=O)c4)cn23)cc1
Plasmodium falciparum [7]
  IC50: > 1000 nM
Plasmodium falciparum [8]
  IC50: > 1000 nM

## CS(=O)(=O)c1ccc(-c2cnc3ccc(-c4cccc(S(=O)(=O)C5CC5)c4)cn23)cc1
Plasmodium berghei [9]
  Activity: 99.5%
[10]
  selectivity ratio: 700
Plasmodium berghei [11]
  MSD: 10 days
[12]
  selectivity ratio: 700
Liver microsome [1]
  Stability: Stable
Plasmodium falciparum [7]
  IC50: 46 nM
[13]
  selectivity ratio: 700
[14]
  clearance: 8.7 mL/min/kg
[15]
  selectivity ratio: 700
[16]
  bioavailability: 51%
[17]
  Vd: 2.3 L/kg
[18]
  half-life: 3.9 h
[19]
  half-life: 3 h
Plasmodium falciparum [8]
  IC50: 38 nM
Liver microsome [2]
  Stability: Stable
[3]
  Stability: Stable

## CS(=O)(=O)c1ccc(-c2cnn3c2NC(c2cccc(S(=O)(=O)C4CC4)c2)CC3)cc1 (stereo not given)
Plasmodium berghei [9]
  Activity: 78%
[20]
  concentration at 4 h: 177 nM
[21]
  concentration at 1 h: 456 nM
[10]
  selectivity ratio: > 1000
Plasmodium berghei [11]
  MSD: 7 days
[12]
  selectivity ratio: > 1000
Liver microsome [1]
  Stability: Stable
Plasmodium falciparum [7]
  IC50: 44 nM
[22]
  solubility: soluble
[13]
  selectivity ratio: > 1000
[15]
  selectivity ratio: > 1000
Blood
  Drug uptake: BLD
Plasmodium falciparum [8]
  IC50: 46 nM
Liver microsome [2]
  Stability: Stable
[3]
  Stability: Stable

## CS(=O)(=O)c1ccc(-c2cnn3ccc(-c4cccc(C(F)(F)F)c4)nc23)cc1
Liver microsome [1]
  Stability: Stable
Plasmodium falciparum [7]
  IC50: 48 nM
Plasmodium falciparum [8]
  IC50: 43 nM
Liver microsome [2]
  Stability: Stable
[3]
  Stability: Stable

## CS(=O)(=O)c1ccc(-c2nnc3ccc(-c4cccc(C(F)(F)F)c4)cn23)cc1
Plasmodium falciparum [7]
  IC50: > 1000 nM
Plasmodium falciparum [8]
  IC50: > 1000 nM

## CS(=O)(=O)c1ccc(-c2cnn3ccc(-c4cccc(S(C)(=O)=O)c4)nc23)cc1
Liver microsome [1]
  Stability: Stable
Plasmodium falciparum [7]
  IC50: 2.6 nM
Plasmodium falciparum [8]
  IC50: 2.2 nM
Liver microsome [2]
  Stability: Stable
[3]
  Stability: Stable

## CS(=O)(=O)c1ccc(-c2cnn3ccc(-c4cccc(C(F)(F)F)c4)cc23)cc1
Liver microsome [1]
  Stability: Stable
Plasmodium falciparum [7]
  IC50: 98 nM
Liver microsome [2]
  Stability: Stable
[3]
  Stability: Stable

## CS(=O)(=O)c1ccc(-c2cnc3ncc(-c4cccc(S(C)(=O)=O)c4)cn23)cc1
Plasmodium falciparum [7]
  IC50: > 1000 nM
Plasmodium falciparum [8]
  IC50: > 1000 nM

## CS(=O)(=O)c1ccc(-c2nnc3ccc(-c4cccc(S(C)(=O)=O)c4)nn23)cc1
Plasmodium falciparum [7]
  IC50: > 2340 nM

## C[S+]([O-])c1ccc(-c2cnc3ccc(-c4cccc(S(=O)(=O)C5CC5)c4)nn23)cc1 (stereo not given)
Plasmodium berghei [9]
  Activity: 99.8%
Plasmodium berghei [11]
  MSD: >30 days
Liver microsome [1]
  Stability: Stable
Plasmodium berghei [23]
  Activity: 99.6%
Plasmodium berghei [24]
  MSD: 8 days
Plasmodium berghei [25]
  Activity: 98%
Plasmodium berghei [26]
  MSD: 7 days
Liver microsome [2]
  Stability: Stable
Plasmodium berghei [27]
  Activity: Active
[3]
  Stability: Stable

## CS(=O)(=O)c1ccc(-c2cnc3cnc(-c4cccc(S(C)(=O)=O)c4)cn23)cc1
Liver microsome [1]
  Stability: Stable
Plasmodium falciparum [7]
  IC50: 877 nM
[22]
  solubility: soluble
Liver microsome [2]
  Stability: Stable
[3]
  Stability: Stable

## CCc1nc(N)nc(N)c1-c1ccc(Cl)cc1 [PYRIMETHAMINE]
Plasmodium falciparum [5]
  ED90: 0.9 mg/kg

## CS(=O)(=O)c1ccc(-c2cnc3ccc(-c4cccc(S(C)(=O)=O)c4)cn23)cc1
Liver microsome [1]
  Stability: Stable
Plasmodium falciparum [7]
  IC50: 150 nM
[28]
  IC50: 4800 nM
Plasmodium falciparum [8]
  IC50: 113 nM
Liver microsome [2]
  Stability: Stable
[3]
  Stability: Stable

## CS(=O)(=O)c1ccc(-c2cnc3ccc(-c4cccc(S(C)(=O)=O)c4)nn23)cc1
Plasmodium berghei [9]
  Activity: 99.8%
[10]
  selectivity ratio: > 1000
Plasmodium berghei [11]
  MSD: 7 days
[12]
  selectivity ratio: > 1000
Liver microsome [1]
  Stability: Stable
[13]
  selectivity ratio: > 1000
[28]
  IC50: 900 nM
[15]
  selectivity ratio: > 1000
Plasmodium berghei [29]
  IC50: 4.1 nM
Liver microsome [2]
  Stability: Stable
[3]
  Stability: Stable

## C[C@H]1[C@H](OC(=O)CCC(=O)O)O[C@@H]2O[C@@]3(C)CC[C@H]4[C@H](C)CC[C@@H]1[C@@]24OO3 [ARTESUNATE]
Plasmodium berghei [4]
  Activity: 99%
Plasmodium falciparum [5]
  ED90: 11.1 mg/kg
Plasmodium falciparum [7]
  IC50: 3 nM
Plasmodium berghei [6]
  MSD: 10 days
Plasmodium falciparum [8]
  IC50: 4 nM

## CS(=O)(=O)c1ccc(-c2cnc3ccc(-c4cccc(C(F)(F)F)c4)nn23)cc1
Plasmodium berghei [9]
  Activity: 99.8%
Plasmodium berghei [11]
  MSD: >30 days
Liver microsome [1]
  Stability: Stable
Plasmodium berghei [23]
  Activity: 70%
Plasmodium falciparum [7]
  IC50: 60 nM
Plasmodium berghei [24]
  MSD: 7 days
Plasmodium berghei [25]
  Activity: <40%
Plasmodium berghei [26]
  MSD: 4 days
Plasmodium falciparum [8]
  IC50: 46 nM
Liver microsome [2]
  Stability: Stable
Plasmodium berghei [27]
  Activity: Active
[3]
  Stability: Stable

## CCN(CC)CCCC(C)Nc1ccnc2cc(Cl)ccc12 (stereo not given) [CHLOROQUINE]
Plasmodium falciparum [5]
  ED90: 4.3 mg/kg

## CS(=O)(=O)c1ccc(-c2cnn3c2NC(c2cccc(C(F)(F)F)c2)CC3)cc1 (stereo not given)
Plasmodium falciparum [7]
  IC50: < 100 nM
